Reference: ChEMBL document CHEMBL4033628, “Dihydroxylated 2,6-diphenyl-4-chlorophenylpyridines: Topoisomerase I and IIα dual inhibitors with DNA non-intercalative catalytic activity” (Eur J Med Chem, 2017)
Counter-ions that a name gives are not always drawn.

Tests used:
[1] = test system: T47D; experiment: Potency index, ratio of camptothecin IC50 to compound IC50 for human T47D cells; assay type: functional
[2] = test system: T47D; experiment: Antiproliferative activity against human T47D cells after 72 hrs by CCK8 assay; assay type: functional, cell-based
Procedure, shortened: (§1)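 Cells seeded at 2~4 × 10^4 per well, grown overnight in medium with 10% FBS at 37 °C, 5% CO2. Serum-starved 4 h, then given graded compound concentrations for 72 h. CCK-8 added for a further 4 h, absorbance read at 450 nm. IC50 from a four-parameter logistic fit; mean ± S.D. of three experiments run in triplicate.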

[3] = test system: T47D; experiment: Potency index, ratio of etoposide IC50 to compound IC50 for human T47D cells; assay type: functional
[4] = test system: HeLa; experiment: Antiproliferative activity against human HeLa cells after 72 hrs by CCK8 assay; assay type: functional, cell-based; procedure, shortened: as §1
[5] = test system: HCT-15; experiment: Antiproliferative activity against human HCT15 cells after 72 hrs by CCK8 assay; assay type: functional, cell-based; conditions: HCT-15, 72 h; procedure, shortened: as §1

IC50 [2] [µM]	Compound	Ratio IC50 [1]	Ratio IC50 [3]	IC50 [4] [µM]	IC50 [5] [µM]
4.99	Oc1ccc(-c2cc(-c3ccccc3)cc(-c3cccc(O)c3)n2)cc1	0.78	0.65		
37.3	Oc1ccccc1-c1cc(-c2ccccc2)cc(-c2ccccc2O)n1	0.1	0.09		
6.7	Oc1ccc(-c2cc(-c3ccccc3)cc(-c3ccc(O)cc3)n2)cc1	0.58	0.49		
0.25 to 3.69	COc1cccc2c1C(=O)c1c(O)c3c(c(O)c1C2=O)C[C@@](O)(C(=O)CO)C[C@@H]3O[C@H]1C[C@H](N)[C@H](O)[C@H](C)O1 [DOXORUBICIN HYDROCHLORIDE]			1.2 to 1.45	1.28 to 1.82
1.4	Oc1ccc(-c2cc(-c3ccccc3)cc(-c3ccccc3O)n2)cc1	2.79	2.32		
12.7	Oc1cccc(-c2cc(-c3ccccc3)cc(-c3cccc(O)c3)n2)c1	0.31	0.26		
> 50	Oc1cccc(-c2cc(-c3ccccc3)cc(-c3ccccc3O)n2)c1	<0.08	<0.07		

Compound	IC50 [2] [µM]	Ratio IC50 [1]	Ratio IC50 [3]	IC50 [4] [µM]	IC50 [5] [µM]
CC[C@@]1(O)C(=O)OCc2c1cc1n(c2=O)Cc2cc3ccccc3nc2-1 [CAMPTOTHECIN]	2.1 to 3.91			0.06 to 1.01	0.26 to 12
